Measured values from ChEMBL document CHEMBL4513216, “Probing the Open Global Health Chemical Diversity Library for Multistage-Active Starting Points for Next-Generation Antimalarials” (ACS Infect Dis, 2020).

assay: Toxicity liver stage against HepG2, at 10uM; type: cell-based; design: test concentration 10 uM, cell line HepG2-A16-CD81EGFP; conditions: human, HepG2-A16-CD81EGFP cells; read-out: INHIBITION
Procedure, shortened: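 Uninfected HepG2-A16-CD81EGFP cells, 3 × 10^3 per well, 1536-well, plated on prespotted compound at 10 μM final, parasite-free screening media added to match infected plates; puromycin 10 μM positive, DMSO 0.5% negative; run in parallel with 48 h PbLuc assay at 37 °C, 5% CO2; viability by CellTiter-Glo luminescence, normalized to controls.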

Compound | cytotoxicity at 10 µM
c1cc(CN2CC[C@H]3C[C@H](c4nc(C5CC5)cs4)O[C@@H]3C2)ccn1 | 8.81%
COc1ccccc1C(O)CNc1nccc(-c2ccc(C)nc2C)n1 (stereo unspecified) | 8.95%
CCC[C@@H]1CN(Cc2ccccc2-c2ccco2)C[C@H]1NC(C)=O | 20.9%
COc1c(C2CCCN2c2ncnc3ccsc23)c(C)nn1C (stereo unspecified) | 18.6%
Cc1ccc(C(=O)NCC2(O)CCOCC2)cc1F | 6.79%
O=C(NCCc1cnccn1)C1(N2CCCCC2)Cc2ccccc2C1 | -7.82%
CCCNC(=O)CCC(=O)n1nc(C)c2ccccc21 | 1.23%
c1csc(CN2CCO[C@@H]3CN(C4CCOCC4)C[C@@H]3C2)c1 | -157%
CCS(=O)(=O)NCCCNC(=O)N(C)C(C)c1ccccn1 (stereo unspecified) | 7.31%
CC(Cc1ccco1)NS(=O)(=O)N1CCCCC1 (stereo unspecified) | -0.867%
O=C(c1ccc(SC(F)(F)F)cc1)N1CCOCC1c1ncon1 (stereo unspecified) | -0.449%
Cc1occc1C(=O)N1CCC2(CCCN(CC3CC3)C2=O)C1 (stereo unspecified) | -4.58%
Cc1oncc1C(=O)N1CC[C@H]2C[C@H](c3ccncn3)O[C@@H]2C1 | -67.4%
O=C(CCCNc1ncccn1)Nc1cc(C(F)(F)F)c[nH]c1=O | -1.34%
Cn1cnnc1-c1cncc(NCc2cccc3c2OCO3)c1 | 9.15%
Cn1cc(N2CC3(COCCN(Cc4nccs4)C3)OCC2=O)cn1 (stereo unspecified) | -79.9%
Cc1nc(C)n(CC2CCCCN2Cc2nc(-c3ccoc3)no2)n1 (stereo unspecified) | 1.98%
CCOCC1CN(C(=O)c2cccc(C)n2)Cc2cnn(C)c21 (stereo unspecified) | 2.98%
Cc1c(C(=O)NC(C)C)nnn1-c1cccc(C(F)(F)F)c1 | -1.54%
Cc1cc(C)n(CC2CCCCN2CC(=O)Nc2nccs2)n1 (stereo unspecified) | 10.1%
CC(Cn1cccn1)NC(=O)CCc1nc(C(C)(C)C)no1 (stereo unspecified) | 14.5%
CCCSc1nc(O)c(CC)c(=O)n1-c1ccccc1 | 2.77%
Cc1cnn(CC(C)NCc2cccc(C#N)c2)c1 (stereo unspecified) | -2.62%

Compound | cytotoxicity at 10 µM
Cc1ccccc1CS(=O)(=O)c1nnc(N2CCOCC2)s1 | -9.61%
CCn1cc(CN2CCCn3nc(CNC(=O)N(C)C)cc3C2)cn1 | 6.99%
COCCC(=O)N1CCC2(CN(Cc3cccc(Cl)c3)C2)C1 | -79.6%
COc1nn(C)cc1-c1nnc(SCc2cccnc2)n1C | -2.06%
Cc1cnn(CC2CCCCN2C(=O)c2ccc3c(c2)nnn3C)c1 (stereo unspecified) | -6.36%
O=C(OCCNc1ncccn1)c1ccc(Cl)s1 | -2.43%
COc1ccc(CNCCn2c(C)nc3ccccc32)cc1O | -3.51%
COc1cc(C)sc1C(=O)N1CCC(Nc2cccnc2)CC1 | -5.07%
CCN(Cc1ccncc1)C1CCN(c2ccccc2)C1=O (stereo unspecified) | -1.83%
O=C(NC1CCS(=O)(=O)C1)c1ccc(SCc2cscn2)cc1 (stereo unspecified) | -1.23%
O=C(CNC1CCc2ncnn2C1)N(C1=CCCCC1)C1CC1 (stereo unspecified) | -8.07%
CC(C)N1CCCC(C(=O)NCCc2csc(-c3ccncc3)n2)C1 (stereo unspecified) | -17.4%
Fc1ccc(-c2nnc(CN3CCOC(Cn4cncn4)C3)o2)cc1 (stereo unspecified) | -5.97%
COCCN(Cc1ccccn1)C(=O)C1CCCCCN1C (stereo unspecified) | 6.32%
O=c1occ(CN2CCOCC2)c(O)c1CN1CCOCC1 | -12.1%
Cc1cc(Cn2cc(C(C)Cc3ccc4c(c3)OCO4)nn2)n[nH]1 (stereo unspecified) | 5.92%
COc1ccc(-n2ncc(C(C)NC3CCOCC3)c2C)cc1 (stereo unspecified) | 2.77%
O=c1[nH]c2nc(N3CCCC3)ncc2c(=O)n1-c1cccc(F)c1 | 8.24%
COc1cc2nc(C)n(CC(=O)NCC(C)C)c(=O)c2cc1OC | -4.76%
Cc1cnn(CC2CCCN2C(=O)c2cnc(-c3ccco3)s2)c1 (stereo unspecified) | -7.43%
CSc1nsc(NC(=O)N(C)Cc2ccc3c(c2)OCO3)n1 | -10.4%
Cc1nc(CCC(N)=O)cc(C2CCNCC2)n1 | -15.1%
CN(Cc1cnccn1)C(=O)c1ccc(CSc2nnc[nH]2)o1 | 1.22%

Compound | cytotoxicity at 10 µM
COCCC1(CNC(=O)NC2CCCN(C)C2)CC1 (stereo unspecified) | -0.926%
CCOc1ccccc1NC(=O)Nc1cc(N2CCCC2)ncn1 | -0.113%
COc1cc(OCC(=O)NCCc2ccccc2)cc(OC)c1OC | 0.285%
Cc1cc(C)n(CC2CCCN2CCCS(C)(=O)=O)n1 (stereo unspecified) | -3.48%
NS(=O)(=O)c1cnc(NCC2(c3cccc(F)c3)CCOCC2)s1 | -5.71%
Cc1ccc(C(=O)N2CCc3ncc(Cn4cccn4)n3CC2)cn1 | 7.25%
Cc1cccc(C(C)NCC2CCS(=O)(=O)CC2)c1 (stereo unspecified) | -2.67%
COCC(=O)N(C)Cc1ccc(Cl)c(Cl)c1 | -5.13%
CN(Cc1cccc(F)c1)C(=O)c1ccncc1Cl | 10.5%
O=C(COc1ccccc1N1CCCC1)N1CCN[C@H]2CS(=O)(=O)C[C@H]21 | -0.687%
COc1cccc(OCC2CCCN(C(=O)Cc3cccc(O)c3)C2)c1 (stereo unspecified) | -18.9%
CO[C@@H]1CN(c2ccccc2)S(=O)(=O)[C@@]12CCN(Cc1cncs1)C2 | 5.63%
Cc1cc(C(=O)N2CCNC(=O)C2)c(C)n1CC(F)(F)F | 0.962%
COCC(C)(CCO)NC(=O)Nc1cccc(F)c1C (stereo unspecified) | 7.94%
Cc1ncsc1CN1C[C@H](NC(=O)C2CCOCC2)[C@@H](C(C)C)C1 | 6.67%
OC(CN(Cc1ccccc1)Cc1ccccn1)c1cccs1 (stereo unspecified) | 0.174%
CCOCCOC(C)C(=O)Nc1ccc2[nH]c(C)cc2c1 (stereo unspecified) | 5.35%
CC(C)(CNC(=O)C(C)(C)c1ccccc1F)C(N)=O | 6.38%
Cc1cccc(OCc2ccc(C(=O)N3N=CCC3(O)C(F)(F)F)o2)c1 (stereo unspecified) | 25.2%
CC(C)(C)C(=O)N1CCC(c2cnc(-c3cn[nH]c3)cn2)CC1 | 1.16%
CCN(CC(C)C#N)C(=O)CNc1cc(Cl)ccc1C(N)=O (stereo unspecified) | 17.6%
Cc1cnn(C2CCCN(C(=O)Cc3ccc4c(c3)CCO4)C2)c1 (stereo unspecified) | -5.83%
CN(C)c1ccc(C(=O)N2CCCC2c2cnn(C)c2)nn1 (stereo unspecified) | -10.3%

Compound | cytotoxicity at 10 µM
Cn1nc(CNC(=O)c2ccc3c(c2)OCO3)c2c1CCOC2 | -1.82%
CN(C)C(=O)COC1COC2(CCN(CC3CC3)CC2)C1 (stereo unspecified) | -108%
O=C(NC1CC(=O)N(C2Cc3ccccc3C2)C1)c1ccsc1 (stereo unspecified) | -1.98%
CN(C)S(=O)(=O)N1C[C@H]2CC[C@@H](C1)N(Cc1ccc(F)c(F)c1)C2 | 1.05%
O=C1CC(C(=O)NCCN2CCOC2=O)c2cc(F)ccc2N1 (stereo unspecified) | -0.511%
CNC(=O)NC(=O)CSC(C)c1ccccc1F (stereo unspecified) | -14.4%
Cc1ccsc1CN1CCC(c2cc(C(C)C)n[nH]2)CC1 | 1.13%
O=C(Cc1n[nH]c(-c2cncc(Br)c2)n1)NCc1ccncc1 | -6.3%
Cc1noc(C)c1C(C)NC(=O)N1CCCN(C(=O)c2ccsc2)CC1 (stereo unspecified) | -0.77%
CC(C)N1CCC(N2CCC(C(=O)N(C)C)CC2)CC1 | 4.71%
COc1ccc2nc(CNC(=O)c3cc(C(C)C)on3)[nH]c2c1 | 0.0964%
c1ccc(COC[C@H]2CC[C@H]3[C@H](CCN3Cc3ccco3)O2)nc1 | -144%
CCc1ncc2c(n1)CN(Cc1nc(-c3cccs3)no1)CC2 | -7.82%
Cc1noc(C(C)SCc2ccccn2)n1 (stereo unspecified) | -6.67%
CC(C)(C)c1n[nH]c(C2CN(C(=O)C3=COCCC3)CCO2)n1 (stereo unspecified) | -5.74%
CC(C)(C)c1nc(CN(Cc2cccnc2)C2CN3CCC2CC3)no1 (stereo unspecified) | -4.09%
CCCOC(=O)N1CCn2nc(-c3nc4ccccc4n3C)cc2C1 | 10.6%
O=S(=O)(NCCSc1nncn1C1CC1)c1ccccc1 | -14.1%
Cc1cncc(C(=O)N2CCO[C@H]3[C@H](OCCN(C)C)CC[C@@H]32)c1 | 8.07%
CCc1ccc(O)c(C(=O)NC2CCN(S(=O)(=O)CC)CC2)c1 | 7.37%
Cc1noc(Cl)c1CC(=O)N1CCC(Nc2cccnn2)CC1 | -4.72%
COC(=O)c1cc(C(=O)N2CCN(C)CC2)n(-c2ccccc2)n1 | -13.2%
O=c1[nH][nH]cc1-c1ccnc(NCCc2cccc(O)c2)n1 | -7.83%

Compound | cytotoxicity at 10 µM
C[C@@H]1CN(C(=O)c2ccc(C#N)nc2)C[C@@]1(O)C1CC1 | -28.8%
COc1ccccc1CC(C)CC(=O)NC(C)C (stereo unspecified) | 6.16%
CCn1nc(C)c2c1cnn2CC(=O)Nc1ccc(OC)cc1C | -80.1%
COCCc1noc(-c2cn(Cc3ccc(OC)cc3)nn2)n1 | 5.07%
Cc1cc(CN2CC[C@H]3C[C@H](C(=O)N(C)C)O[C@@H]3C2)no1 | -5.53%
CCOC(=O)c1sc(NC(=O)c2cc(=O)c(OC)c[nH]2)nc1C | -57.1%
COC(=O)C(O)C1CCN(CCc2ccccn2)CC1 (stereo unspecified) | -7.64%
CNC(=O)c1cn[nH]c1C1CCCN1C(=O)c1cccnc1 (stereo unspecified) | -23.3%
COc1ccc(CC2CN(Cc3cncn3C)CCO2)cc1 (stereo unspecified) | 0.328%
CN1CCC(c2[nH]ncc2S(C)(=O)=O)CC1 | -7.06%
COC(=O)c1cc(OCC2CCC2)cc(C(=O)N[C@@H](C)CO)c1 | -2.18%
CCN(CC)Cc1cc(C(=O)N2CC[C@@]3(O)CCCC[C@H]3C2)c(C)o1 | 2.93%
Clc1ccc(-c2ccc(C3CNCCO3)nc2)cc1 (stereo unspecified) | -5.86%
CCc1nnc2n1CCN(Cc1csc(-c3ccccc3)n1)C2 | -6.29%
COc1ccccc1-c1ccccc1CC1(C(=O)O)CCNCC1 | -0.782%
COCCOc1ccc(-c2noc([C@@H]3CCCN3)n2)cn1 | -4.34%
O=C(c1cscn1)N1CCC[C@]2(C[C@@H](OCC3CC3)CO2)C1 | -69.9%
O=C(Nc1ccccc1)[C@H]1C[C@H]2CN(S(=O)(=O)c3ccccc3)C[C@@H]1O2 | 5.8%
COCCNC(=O)Cn1cc(OCc2ccccc2)c(=O)cc1CO | -7.44%
